Laboratory results from ChEMBL document CHEMBL3102834, “Discovery of 5-substituted pyrrolo[2,3-d]pyrimidine antifolates as dual-acting inhibitors of glycinamide ribonucleotide formyltransferase and 5-aminoimidazole-4-carboxamide ribonucleotide formyltransferase in de novo purine nucleotide biosynthesis: implications of inhibiting …” (J Med Chem, 2013).
Active and inactive are the calls of the source. The rule behind the calls is not given here.

Experiments:
[1] = Cytotoxicity against chinese hamster R2(VC) cells after 96 hrs by CellTitre-Blue fluorescence assay; format: functional, cell-based; conditions: Cricetulus griseus
Procedure, shortened: (§1)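 CHO sublines were grown in FF-RPMI/DFBS; transfectants were maintained with G418. Cells were exposed to antifolate (0–1 μM) for 96 h at 37 °C with 2 nM LCV (RT16) or 25 nM LCV (R2/PCFT4). PC43-10 cells were grown in standard RPMI1640/DFBS instead. FRα specificity was tested by adding 200 nM folic acid. Viable cells were read by CellTiter-Blue fluorescence (ex 560/em 590), and IC50 was taken from dose–response curves; means of 3–10 experiments.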

KB [2] = test: Induction of apoptosis in human KB cells assessed as early apoptotic cells at 1 uM after 96 hrs by Annexin V-FITC/7-AAD staining-based flow cytometry (reference value: 0.485%); format: functional
KB [3] = test: Cell cycle arrest in human KB cells assessed as accumulation at G2/M phase at 1 uM after 96 hrs by propidium iodide staining-based flow cytometry (reference value: 13.2%); format: functional
[4] = Cytotoxicity against chinese hamster RT16 cells expressing human FRalpha after 96 hrs by CellTitre-Blue fluorescence assay in presence of folic acid; format: functional, cell-based; conditions: Cricetulus griseus, RT16, 96 h; procedure, shortened: as §1
KB [5] = test: Induction of apoptosis in human KB cells assessed as necrotic cells at 1 uM after 96 hrs by Annexin V-FITC/7-AAD staining-based flow cytometry (RVB = 7.80%); format: functional
R2 [6] = test: Cytotoxicity against chinese hamster R2 cells after 96 hrs by CellTitre-Blue fluorescence assay; conditions: Cricetulus griseus, R2, 96 h
[7] = (§2) Inhibition of GARFTase in human KB cells assessed as incorporation of [14C]-glycine into [14C]-formyl GAR incubated 30 mins prior to [14C]-glycine addition measured after 16 hrs by radiometric assay in presence of azaserin; format: cell-based
Procedure, shortened: (§3)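 KB cells were preincubated 1 h in folate- and glutamine-free medium with 2 nM LCV and a range of drug concentrations. Azaserine (4 μM final) was added for 30 min, then 2 mM glutamine and [14C(U)]glycine (0.1 mCi/L) for 16 h at 37 °C. TCA extracts were ether-washed and run on AG1×8 anion exchange. [14C]formyl GAR was measured per mg protein, and IC50 was set against DMSO controls; three experiments.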

KB [8] = test: as §2; format: cell-based; procedure, shortened: as §3
[9] = Cytotoxicity against chinese hamster PC43-10 cells expressing human RFC after 96 hrs by CellTitre-Blue fluorescence assay; format: functional, cell-based; conditions: Cricetulus griseus, PC43-10, 96 h; procedure, shortened: as §1
KB [10] = test: Induction of apoptosis in human KB cells assessed as late apoptotic cells at 1 uM after 96 hrs by Annexin V-FITC/7-AAD staining-based flow cytometry (reference value: 2.09%); format: functional
KB [11] = test: Cytotoxicity against human KB cells expressing human RFC/FRalpha/PCFT assessed as depletion of ATP pools at 1 uM after 24 hrs by ion-pair HPLC analysis; format: functional
Procedure, shortened: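 KB cells in FF-RPMI/10% DFBS with 2 mM glutamine and 2 nM LCV were exposed to 1 μM drug for 24 h. They were trypsinized and washed, and nucleotides were extracted. ATP was quantified by reversed-phase ion-pair HPLC on a C18 column. Results are means ± standard errors.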

KB [12] = test: Cytotoxicity against human KB cells expressing human RFC/FRalpha/PCFT after 96 hrs by CellTitre-Blue fluorescence assay in presence of thymidine/adenosine; format: functional, cell-based
Procedure, shortened: (§4)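 KB cells were grown in FF-RPMI with DFBS and 2 nM LCV, exposed to antifolate (0–1 μM) for 96 h at 37 °C, and read by CellTiter-Blue fluorescence. IC50 was taken from dose–response curves relative to untreated cells. Protection arms added adenosine 60 μM, thymidine 10 μM, AICA 320 μM, or folic acid 200 nM. Means of 3–10 experiments.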

KB [13] = test: Cell cycle arrest in human KB cells assessed as accumulation at G1/G0 phase at 1 uM after 96 hrs by propidium iodide staining-based flow cytometry (reference value: 67.4%); format: functional
KB [14] = test: Cell cycle arrest in human KB cells assessed as accumulation at S phase at 1 uM after 96 hrs by propidium iodide staining-based flow cytometry (reference value: 15.9%); format: functional
KB [15] = test: Cytotoxicity against human KB cells expressing human RFC/FRalpha/PCFT after 96 hrs by CellTitre-Blue fluorescence assay in presence of adenosine/AICA/thymidine; format: functional, cell-based; procedure, shortened: as §4
KB [16] = test: Cell cycle arrest in human KB cells assessed as accumulation at sub-G1 phase at 1 uM after 96 hrs by propidium iodide staining-based flow cytometry (reference value: 3.5%); format: functional
KB [17] = test: Cytotoxicity against human KB cells expressing human RFC/FRalpha/PCFT after 96 hrs by CellTitre-Blue fluorescence assay; format: functional, cell-based; procedure, shortened: as §4
KB [18] = test: Cytotoxicity against human KB cells expressing human RFC/FRalpha/PCFT after 96 hrs by CellTitre-Blue fluorescence assay in presence of folic acid; format: functional, cell-based; procedure, shortened: as §4
[19] = Cytotoxicity against chinese hamster RT16 cells expressing human FRalpha after 96 hrs by CellTitre-Blue fluorescence assay; format: functional, cell-based; conditions: Cricetulus griseus, RT16, 96 h; procedure, shortened: as §1
KB [20] = test: Induction of apoptosis in human KB cells assessed as viable cells at 1 uM after 96 hrs by Annexin V-FITC/7-AAD staining-based flow cytometry (RVB = 89.6%); format: functional; conditions: read-out: Activity
KB [21] = test: Cell cycle arrest in human KB cells assessed as accumulation at G1/G0 phase at 1 uM after 48 hrs by propidium iodide staining-based flow cytometry relative to control; format: functional
R2 [22] = test: Cytotoxicity against chinese hamster R2 cells expressing human PCFT4 after 96 hrs by CellTitre-Blue fluorescence assay; format: functional, cell-based, Cricetulus griseus; conditions: R2, 96 h
KB [23] = test: Cytotoxicity against human KB cells at 10 mM after 96 hrs by CellTitre-Blue fluorescence assay; format: functional; conditions: read-out: GI
Procedure, shortened: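 KB cells were exposed for 96 h at 37 °C to metformin (0–10 mM) or AICA (0–2 mM) in FF-RPMI/DFBS with 2 nM LCV. Growth was read by CellTiter-Blue fluorescence relative to drug-free cells.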

[24] = biological target: Bifunctional purine biosynthesis protein ATIC (Homo sapiens) (UniProt P31939); test: Inhibition of AICARFTase in human KB cells assessed as phosphorylated AMPK at 10 mM after 48 hrs by Western blot analysis; format: cell-based
Procedure, shortened: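 KB cells were treated for 48 h with 10 μM thymidine, or with AMPK activators (metformin 10 mM, AICA 1 mM, AICAR 1 mM) against a water/DMSO vehicle. Cells were sonicated in 10 mM Tris-HCl pH 7.0 with protease/phosphatase inhibitors. 90 μg protein was run on 4–20% SDS gels and blotted for phospho-AMPK, total AMPK and β-actin, with infrared detection.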

[25] = biological target: Folate receptor alpha (Homo sapiens) (UniProt P15328); test: Displacement of [3H]folic acid from human FRalpha expressed in chinese hamster RT16 cells after 15 mins by scintillation counting analysis; format: cell-based
Procedure, shortened: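 FRα-expressing RT16 CHO cells (~1.5 × 10^6) were grown as monolayers. Bound folates were stripped with ice-cold acetate buffer (pH 3.5), then neutralised with HEPES-buffered saline (pH 7.4). Cells were then competed with [3H]folic acid against graded unlabelled ligand. Bound label read by scintillation, normalised to Folin-phenol protein (pmol/mg). Relative affinity = inverse molar ratio for 50% displacement, folic acid set at 1. Three experiments.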

Sequence of Bifunctional purine biosynthesis protein ATIC (Homo sapiens) (P31939 whole entry, looked up): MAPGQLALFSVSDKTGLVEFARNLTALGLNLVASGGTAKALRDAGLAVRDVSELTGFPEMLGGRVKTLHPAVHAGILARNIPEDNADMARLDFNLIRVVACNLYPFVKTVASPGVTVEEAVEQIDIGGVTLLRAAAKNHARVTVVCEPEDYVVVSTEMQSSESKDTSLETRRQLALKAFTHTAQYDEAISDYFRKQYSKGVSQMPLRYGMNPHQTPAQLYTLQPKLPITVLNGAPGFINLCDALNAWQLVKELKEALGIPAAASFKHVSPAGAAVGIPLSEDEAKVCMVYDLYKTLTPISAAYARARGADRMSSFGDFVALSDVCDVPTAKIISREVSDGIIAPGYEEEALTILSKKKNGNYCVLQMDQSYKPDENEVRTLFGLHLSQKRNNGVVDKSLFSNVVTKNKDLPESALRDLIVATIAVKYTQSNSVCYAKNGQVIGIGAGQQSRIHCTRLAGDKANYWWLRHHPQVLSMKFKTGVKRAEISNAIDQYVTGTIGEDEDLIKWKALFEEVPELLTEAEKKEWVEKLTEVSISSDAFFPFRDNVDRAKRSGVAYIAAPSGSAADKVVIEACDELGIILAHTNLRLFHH
Sequence of Folate receptor alpha (Homo sapiens) (P15328 25-234 limits assumed): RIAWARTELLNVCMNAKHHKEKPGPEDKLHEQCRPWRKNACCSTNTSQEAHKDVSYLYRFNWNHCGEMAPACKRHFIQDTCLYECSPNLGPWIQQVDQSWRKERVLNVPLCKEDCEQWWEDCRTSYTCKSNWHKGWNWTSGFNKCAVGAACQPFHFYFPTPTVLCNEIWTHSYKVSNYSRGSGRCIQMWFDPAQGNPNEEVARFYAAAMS

SMILES: Cc1nc(=O)c2cc(CN(C)c3ccc(C(=O)N[C@@H](CCC(=O)O)C(=O)O)s3)ccc2[nH]1 [RALTITREXED]
- IC50 [1]: > 1000 nM

SMILES: Nc1nc2[nH]cc(CCc3ccc(C(=O)N[C@@H](CCC(=O)O)C(=O)O)cc3)c2c(=O)[nH]1 [PEMETREXED]
- Activity (KB [2]): 30.6%
- Activity (KB [3]): 7.5%
- IC50 [4]: > 1000 nM
- Activity (KB [5]): 0.271%
- IC50 (R2 [6]): > 1000 nM
- IC50 [7]: 11.7 nM
- inhibition (KB [8]): Dose-dependent effect
- IC50 [9]: 30.6 nM
- Activity (KB [10]): 4.56%
- inhibition at 1 µM (KB [11]): 60%
- Activity (KB [12]): inactive
- Activity (KB [13]): 47.8%
- IC50 [1]: > 1000 nM
- Activity (KB [14]): 27.5%
- Activity (KB [15]): Active
- Activity (KB [16]): 17.3%
- IC50 (KB [17]): 9.94 nM
- IC50 (KB [18]): 690 nM
- IC50 [19]: 18.2 nM
- viability at 1 µM (KB [20]): 64.6%
- Activity (KB [21]): Active

SMILES: Nc1nc2[nH]c(CCCCCc3ccc(C(=O)N[C@@H](CCC(=O)O)C(=O)O)cc3)cc2c(=O)[nH]1
- IC50 [1]: > 1000 nM
- IC50 (R2 [22]): > 1000 nM

SMILES: CN(C)C(=N)NC(=N)N [METFORMIN]
- inhibition of growth at 10000 µM (KB [23]): 32%
- inhibition [24]: inactive

SMILES: CN(Cc1cnc2nc(N)nc(N)c2n1)c1ccc(C(=O)N[C@@H](CCC(=O)O)C(=O)O)cc1 [METHOTREXATE]
- inhibition [25]: inactive
- IC50 [1]: > 1000 nM

SMILES: Nc1nc2[nH]c(CCCc3ccc(C(=O)N[C@@H](CCC(=O)O)C(=O)O)cc3)cc2c(=O)[nH]1
- IC50 (R2 [6]): > 1000 nM
- IC50 [9]: 649 nM
- IC50 [1]: > 1000 nM

SMILES: Nc1nc2[nH]cc(CCCCCCc3ccc(C(=O)N[C@@H](CCC(=O)O)C(=O)O)cc3)c2c(=O)[nH]1
- IC50 [4]: > 1000 nM
- IC50 (R2 [6]): > 1000 nM
- IC50 [1]: > 1000 nM
- IC50 (R2 [22]): > 1000 nM
